Experiments:
KB3-1 = conditions: read-out: IC50 against KB3-1 cells; range for compounds 1 and 2 together; cited from earlier work
[1] = system: human breast cancer xenograft (MDA-MB-435); conditions: MDA-MB-435 human breast cancer xenograft, athymic nude mice; cited from earlier work
[2] = system: KBV-1 (overexpresses the efflux transporter MDR1); assay: MTT-microtiter plate tetrazolinium cytotoxicity assay; format: cell-based, human; conditions: inferred from cytotoxicity in KBV-1 versus parent KB3-1
[3] = system: KBH5.0 (overexpresses BCRP); assay: as above; format: cell-based, human; conditions: inferred from cytotoxicity in KBH5.0 versus parent KB3-1
[4] = system: d(TTAGGG)4 quadruplex DNA; assay: UV melting of quadruplex DNA; format: binding, human; conditions: range over 50 and 150 mM K+ and over the compounds named together
Method in brief: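 d(TTAGGG)4 at 5 μM strand, annealed at 90 °C for 5 min and slowly cooled over 4 h; test compound 20 μM. Buffer: 10 mM potassium phosphate, pH 7.5, plus KCl at 32 mM (50 mM K+) or 132 mM (150 mM K+). Absorbance read at 295 nm in 0.5 °C steps with 1 min equilibration. Ttran taken from the first-derivative minimum. ΔTtran is the shift against DNA alone, ±1.0 °C.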

[5] = qualitative statement of the introduction; no reference given; cited from earlier work
[6] = in vivo; cited from earlier work

| SMILES | substrate for MDR1 efflux transporter [2] | substrate for BCRP efflux transporter [3] | ΔTtran of quadruplex DNA (range given) [4] | further results |
| --- | --- | --- | --- | --- |
| CN(C)CCc1cc2cc(c1)CNC(=O)c1coc(n1)-c1coc(n1)-c1cccc(n1)-c1nc(co1)-c1nc(co1)C(=O)NC2 [Compound 2] |  |  |  | IC50 (KB3-1): 30 to 40 nM; %T/C value [1]: 27.7% |
| O=C1CNC(=O)c2coc(n2)-c2coc(n2)-c2cccc(c2)-c2cccc(c2)-c2nc(co2)-c2nc(co2)CN1 [Compound 16] | substrates | substrates | 4.1–6.4 °C |  |
| CC(C)[C@@H]1NC(=O)c2coc(n2)-c2coc(n2)-c2cccc(c2)-c2cccc(c2)-c2nc(co2)-c2nc(co2)CNC1=O [Compound 17] |  |  | 4.1–6.4 °C |  |
| O=C1N[C@@H](Cc2ccccc2)C(=O)NCc2coc(n2)-c2coc(n2)-c2cccc(c2)-c2cccc(c2)-c2nc(co2)-c2nc1co2 [Compound 18] |  |  | 1.1–2.8 °C |  |
| CC(C)(C)OC(=O)NCC[C@@H]1NC(=O)c2coc(n2)-c2coc(n2)-c2cccc(c2)-c2cccc(c2)-c2nc(co2)-c2nc(co2)CNC1=O [Compound 19] |  |  | 1.1–2.8 °C |  |
| NCC[C@@H]1NC(=O)c2coc(n2)-c2coc(n2)-c2cccc(c2)-c2cccc(c2)-c2nc(co2)-c2nc(co2)CNC1=O [Compound 20] | substrates | substrates | 8.4–14.6 °C |  |
| CN(C)CC[C@@H]1NC(=O)c2coc(n2)-c2coc(n2)-c2cccc(c2)-c2cccc(c2)-c2nc(co2)-c2nc(co2)CNC1=O [Compound 21] | substrates | substrates | 8.4–14.6 °C |  |
| CC(C)[C@@H]1NC(=O)c2coc(n2)-c2coc(n2)-c2coc(n2)[C@H](C(C)C)NC(=O)c2coc(n2)-c2coc(n2)-c2coc1n2 [HXDV] |  |  |  | aqueous solubility [5]: poor aqueous solubility |
| CC(C)[C@@H]1NC(=O)c2coc(n2)-c2coc(n2)-c2coc(n2)C/C=C/c2coc(n2)-c2coc(n2)-c2coc1n2 [METV] |  |  |  | aqueous solubility [5]: poor aqueous solubility |
| CC(C)[C@@H]1NC(=O)c2coc(n2)-c2coc(n2)-c2coc(n2)[C@H](CCN(C)C)NC(=O)c2coc(n2)-c2coc(n2)-c2coc1n2 [YAK-1-161] |  |  |  | well tolerated dose levels [6]: ≤ 45 mg/kg |

— PMC3949619 (Bioorganic & medicinal chemistry, 2013)
